Source: ChEMBL document CHEMBL1153436, “2-Pyridyl P1'-substituted symmetry-based human immunodeficiency virus protease inhibitors (A-792611 and A-790742) with potential for convenient dosing and reduced side effects” (J Med Chem, 2009)
In brackets after ≈: the same amount, converted by molar mass.

Columns and labels:
[1] = system: Human immunodeficiency virus 1; test: Antiviral activity against HIV1 bearing protease gene with B26 mutation infected in human MT4 cells after 5 days by MTT assay; format: functional, organism-based; settings: Human immunodeficiency virus 1, MT4, 120 h
[2] = system: Human immunodeficiency virus 1; test: Antiviral activity against HIV1 bearing protease gene with P25 mutation infected in human MT4 cells after 5 days by MTT assay; format: functional, organism-based; settings: Human immunodeficiency virus 1, MT4, 120 h
Rattus norvegicus [3] = test: Toxicity in Gunn rat assessed as unconjugated-bilirubin level at 125 mg/kg coadministered with ritonavir measured on day 1; format: organism-based; design: dose 125 mg/kg; settings: in vivo
How it was run: (§1)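 Gunn rats (n = 8-10 per arm) dosed orally with compound in 5% ethanol/95% propylene glycol with p-toluenesulfonic acid, together with 50 mg/kg RTV. Plasma was sampled 4 h after the first and second doses. Drug was measured by HPLC and bilirubin […]. Change in bilirubin (mg/dL) reported as mean with SD.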

Serum [4] = test: Drug level in Gunn rat serum at 125 mg/kg coadministered with ritonavir measured on day 1; format: ADME, organism-based; design: dose 125 mg/kg; settings: in vivo; how it was run: as §1
[5] = system: Human immunodeficiency virus 1; test: Antiviral activity against wild-type HIV1 pNL4-3 infected in human MT4 cells after 5 days by MTT assay; format: functional, organism-based; settings: Human immunodeficiency virus 1, MT4, 120 h
[6] = system: Human immunodeficiency virus 1; test: Antiviral activity against wild-type HIV1 pNL4-3 infected in human MT4 cells after 5 days by MTT assay in presence of 50% human serum; format: functional, organism-based; settings: Human immunodeficiency virus 1, MT4, 120 h
[7] = system: Human immunodeficiency virus 1; test: Antiviral activity against HIV1 bearing protease gene with A17 mutation infected in human MT4 cells after 5 days by MTT assay; format: functional, organism-based; settings: Human immunodeficiency virus 1, MT4, 120 h
How it was run: (§2)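 HIV-1 A17 mutant clone carrying protease mutations L10F, V32I, M46I, I47V, Q58E and I84V, generated by in vitro serial passage under LPV/RTV. EC50 was determined in MT-4 cells. Wild-type reference strain was HIV-1 pNL4-3.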

[8] = Half life in Sprague-Dawley rat at 5 mg/kg, iv; format: ADME, organism-based; design: dose 5 mg/kg, route intravenous; settings: in vivo
How it was run: (§3)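 Male Sprague-Dawley-derived rats (n = 3) dosed iv or by oral gavage with 5 mg/mL solutions in 5% dextrose containing 20% ethanol, 30% propylene glycol and methanesulfonic acid equivalents. Plasma was sampled at 10 time points over 8 h, extracted into ethyl acetate/hexane and analysed by reversed-phase HPLC with internal standard. AUC in µg·h/mL.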

[9] = Clearance in Sprague-Dawley rat at 5 mg/kg, iv; format: ADME, organism-based; design: dose 5 mg/kg, route intravenous; settings: in vivo; how it was run: as §3
[10] = Oral bioavailability in Sprague-Dawley rat at 5 mg/kg; format: ADME, organism-based; settings: in vivo; how it was run: as §3
[11] = AUC in Sprague-Dawley rat at 5 mg/kg, po; format: ADME, organism-based; design: dose 5 mg/kg, route oral; settings: plasma; how it was run: as §3
[12] = AUC in Sprague-Dawley rat at 5 mg/kg, po in presence of ritonavir; format: ADME, organism-based; design: dose 5 mg/kg, route oral; settings: plasma; how it was run: as §3
[13] = AUC in dog at 5 mg/kg, po; format: ADME, organism-based, Canis lupus familiaris; design: dose 5 mg/kg, route oral; settings: plasma
How it was run: (§4)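 Male and female beagle dogs (n = 3) given oral gavage doses formulated as 5 mg/mL solutions in 5% dextrose with 20% ethanol, 30% propylene glycol and methanesulfonic acid, alone or with RTV (2.5 or 5 mg/kg). Plasma was taken at 12 time points over 12 h, extracted with ethyl acetate/hexane and analysed by reversed-phase HPLC with internal standard. AUC in µg·h/mL; Cmax and C12h in µg/mL.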

[14] = Cmax in dog at 5 mg/kg, po; format: ADME, organism-based, Canis lupus familiaris; design: dose 5 mg/kg, route oral; settings: in vivo; how it was run: as §4
[15] = AUC in dog at 5 mg/kg, po coadministered with 2.5 mg/kg ritonavir; format: ADME, organism-based, Canis lupus familiaris; settings: plasma; how it was run: as §4
[16] = Cmax in dog at 5 mg/kg, po coadministered with 2.5 mg/kg ritonavir; format: ADME, organism-based, Canis lupus familiaris; design: dose 5 mg/kg, route oral; settings: in vivo; how it was run: as §4
[17] = Concentration of drug after 12 hrs in dog at 5 mg/kg, po coadministered with 2.5 mg/kg ritonavir; format: ADME, organism-based, Canis lupus familiaris; settings: in vivo, read-out: Drug uptake; how it was run: as §4
[18] = AUC in dog at 5 mg/kg, po coadministered with 5 mg/kg ritonavir; format: ADME, organism-based, Canis lupus familiaris; settings: plasma; how it was run: as §4
[19] = Cmax in dog at 5 mg/kg, po coadministered with 5 mg/kg ritonavir; format: ADME, organism-based, Canis lupus familiaris; design: dose 5 mg/kg, route oral; settings: in vivo; how it was run: as §4
[20] = Concentration of drug after 12 hrs in dog at 5 mg/kg, po coadministered with 5 mg/kg ritonavir; format: ADME, organism-based, Canis lupus familiaris; settings: in vivo, read-out: Drug uptake; how it was run: as §4
[21] = Solubility at pH 7.4; format: physicochemical; settings: buffer
How it was run: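 Solubility measured in µg/mL at pH 7.4 and 25 °C.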

[22] = Protein binding in human plasma by equilibrium dialysis; format: ADME, cell-free; settings: read-out: PB (converted)
How it was run: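 Percentage bound in human plasma, determined by equilibrium dialysis.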

Cytochrome P450 1A2 = target: T1, Cytochrome P450 1A2 (Homo sapiens, UniProt P05177); test: Inhibition of CYP1A2 assessed as phenacetin O-deethylation; format: ADME
T1 sequence (P05177 whole entry): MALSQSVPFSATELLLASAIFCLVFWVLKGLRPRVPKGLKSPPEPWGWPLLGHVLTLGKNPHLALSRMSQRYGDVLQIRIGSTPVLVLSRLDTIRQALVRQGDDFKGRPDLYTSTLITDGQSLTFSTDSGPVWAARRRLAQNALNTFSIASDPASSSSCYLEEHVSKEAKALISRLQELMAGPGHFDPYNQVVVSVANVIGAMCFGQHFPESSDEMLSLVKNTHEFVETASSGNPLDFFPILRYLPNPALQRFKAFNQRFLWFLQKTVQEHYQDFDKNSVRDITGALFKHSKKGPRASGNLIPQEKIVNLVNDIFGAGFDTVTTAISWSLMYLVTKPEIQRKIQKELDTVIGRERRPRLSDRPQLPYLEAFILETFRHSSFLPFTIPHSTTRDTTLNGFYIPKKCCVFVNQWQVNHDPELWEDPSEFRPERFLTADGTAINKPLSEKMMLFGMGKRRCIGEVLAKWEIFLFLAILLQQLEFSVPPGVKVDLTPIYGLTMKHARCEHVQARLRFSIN
How it was run: (§5)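 CYP inhibition in vitro, with probe reactions of phenacetin O-deethylation (CYP1A2), tolbutamide hydroxylation (CYP2C9), S-mephenytoin hydroxylation (CYP2C19) and dextromethorphan O-demethylation (CYP2D6). Reported as IC50 in µM.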

Cytochrome P450 2C9 = Cytochrome P450 2C9 (Homo sapiens, UniProt P11712); test: Inhibition of CYP2C9 assessed as Tolbutamide hydroxylation; format: ADME; how it was run: as §5
Chain of Cytochrome P450 2C9 (P11712 whole entry): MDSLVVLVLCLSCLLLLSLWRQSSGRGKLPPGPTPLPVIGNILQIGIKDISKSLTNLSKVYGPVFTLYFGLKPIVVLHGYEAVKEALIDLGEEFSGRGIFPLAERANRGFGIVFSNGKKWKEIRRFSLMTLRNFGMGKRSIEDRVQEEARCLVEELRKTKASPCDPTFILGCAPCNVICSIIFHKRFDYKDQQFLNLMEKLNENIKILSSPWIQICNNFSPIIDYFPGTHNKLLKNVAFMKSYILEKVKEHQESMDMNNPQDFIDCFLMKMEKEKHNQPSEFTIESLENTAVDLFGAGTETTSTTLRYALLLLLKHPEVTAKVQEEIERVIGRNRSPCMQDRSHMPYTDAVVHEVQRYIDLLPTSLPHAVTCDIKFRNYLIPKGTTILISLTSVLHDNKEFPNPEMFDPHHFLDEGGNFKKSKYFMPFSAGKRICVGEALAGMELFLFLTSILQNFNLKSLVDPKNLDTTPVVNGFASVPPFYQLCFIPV

Cytochrome P450 2C19 = Cytochrome P450 2C19 (Homo sapiens, UniProt P33261); test: Inhibition of CYP2C19 assessed as S-mephenytion hydroxylation; format: ADME; how it was run: as §5
Chain of Cytochrome P450 2C19 (P33261 whole entry): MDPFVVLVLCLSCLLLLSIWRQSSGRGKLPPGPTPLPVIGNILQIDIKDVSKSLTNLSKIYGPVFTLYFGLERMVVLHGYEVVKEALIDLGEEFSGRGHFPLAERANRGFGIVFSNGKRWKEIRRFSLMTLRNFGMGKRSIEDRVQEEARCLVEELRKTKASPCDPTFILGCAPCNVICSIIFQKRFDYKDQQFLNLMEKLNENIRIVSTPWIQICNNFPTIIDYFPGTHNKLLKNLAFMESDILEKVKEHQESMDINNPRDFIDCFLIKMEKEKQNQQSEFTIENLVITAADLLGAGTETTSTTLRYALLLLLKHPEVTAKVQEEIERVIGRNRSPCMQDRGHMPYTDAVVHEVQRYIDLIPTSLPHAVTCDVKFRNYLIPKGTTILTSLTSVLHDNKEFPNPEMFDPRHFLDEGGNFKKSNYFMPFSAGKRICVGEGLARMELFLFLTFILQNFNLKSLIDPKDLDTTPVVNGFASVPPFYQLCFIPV

Cytochrome P450 2D6 = Cytochrome P450 2D6 (Homo sapiens, UniProt P10635); test: Inhibition of CYP2D6 assessed as dextromethorphan O-demethylation; format: ADME; how it was run: as §5
Chain of Cytochrome P450 2D6 (P10635 whole entry): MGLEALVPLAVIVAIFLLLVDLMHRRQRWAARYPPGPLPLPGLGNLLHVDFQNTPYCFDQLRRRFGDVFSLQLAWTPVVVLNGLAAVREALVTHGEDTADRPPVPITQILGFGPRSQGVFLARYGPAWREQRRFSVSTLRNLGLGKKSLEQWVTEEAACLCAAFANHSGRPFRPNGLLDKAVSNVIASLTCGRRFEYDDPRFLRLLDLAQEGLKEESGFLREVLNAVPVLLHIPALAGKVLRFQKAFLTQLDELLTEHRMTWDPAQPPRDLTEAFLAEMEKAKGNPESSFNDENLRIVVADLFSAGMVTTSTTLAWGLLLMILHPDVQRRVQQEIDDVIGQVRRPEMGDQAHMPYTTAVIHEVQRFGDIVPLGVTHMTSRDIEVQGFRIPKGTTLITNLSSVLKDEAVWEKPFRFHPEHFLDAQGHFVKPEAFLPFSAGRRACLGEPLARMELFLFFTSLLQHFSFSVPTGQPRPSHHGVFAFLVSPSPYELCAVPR

Cytochrome P450 3A4 = Cytochrome P450 3A4 (Homo sapiens, UniProt P08684); test: Inhibition of CYP3A4 assessed as midazolam 1'- hydroxylation; format: ADME
Chain of Cytochrome P450 3A4 (P08684 whole entry): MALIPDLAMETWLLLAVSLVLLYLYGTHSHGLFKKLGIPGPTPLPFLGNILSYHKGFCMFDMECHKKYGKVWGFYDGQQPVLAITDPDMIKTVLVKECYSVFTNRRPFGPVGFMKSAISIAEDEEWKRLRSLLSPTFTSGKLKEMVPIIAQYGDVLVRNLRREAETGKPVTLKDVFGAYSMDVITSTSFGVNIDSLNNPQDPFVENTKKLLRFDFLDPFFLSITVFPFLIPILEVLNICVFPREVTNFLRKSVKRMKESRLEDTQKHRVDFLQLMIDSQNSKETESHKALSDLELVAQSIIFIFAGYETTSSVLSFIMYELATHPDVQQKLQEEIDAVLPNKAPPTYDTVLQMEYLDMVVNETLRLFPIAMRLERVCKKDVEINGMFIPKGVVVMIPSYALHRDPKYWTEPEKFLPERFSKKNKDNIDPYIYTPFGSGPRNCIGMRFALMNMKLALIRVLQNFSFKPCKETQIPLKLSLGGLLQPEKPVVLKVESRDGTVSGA
How it was run: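 CYP3A4 inhibition was measured as midazolam 1′-hydroxylation and expressed as Ki in nM.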

[23] = Inhibition of human pepsin
Renin = target: T2, Renin (Homo sapiens, UniProt P00797); test: Inhibition of renin
T2 sequence (P00797 whole entry): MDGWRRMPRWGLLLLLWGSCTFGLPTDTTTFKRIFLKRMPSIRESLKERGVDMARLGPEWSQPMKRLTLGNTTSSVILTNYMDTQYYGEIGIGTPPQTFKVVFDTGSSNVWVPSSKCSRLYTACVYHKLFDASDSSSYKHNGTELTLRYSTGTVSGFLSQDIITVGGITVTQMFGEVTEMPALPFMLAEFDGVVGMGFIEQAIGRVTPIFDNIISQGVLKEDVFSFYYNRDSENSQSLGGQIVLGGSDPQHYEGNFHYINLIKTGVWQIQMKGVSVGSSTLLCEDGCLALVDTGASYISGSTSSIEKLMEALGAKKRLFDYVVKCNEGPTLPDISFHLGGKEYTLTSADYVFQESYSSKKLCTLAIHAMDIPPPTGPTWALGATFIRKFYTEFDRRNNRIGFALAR

Cathepsin D = Cathepsin D (Homo sapiens, UniProt P07339); test: Inhibition of cathepsin D
Chain of Cathepsin D (P07339 65-162 limits assumed): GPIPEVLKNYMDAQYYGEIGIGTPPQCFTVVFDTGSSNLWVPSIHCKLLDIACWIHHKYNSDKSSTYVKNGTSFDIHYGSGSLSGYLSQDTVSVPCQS
Chain of Cathepsin D (P07339 169-412 limits assumed): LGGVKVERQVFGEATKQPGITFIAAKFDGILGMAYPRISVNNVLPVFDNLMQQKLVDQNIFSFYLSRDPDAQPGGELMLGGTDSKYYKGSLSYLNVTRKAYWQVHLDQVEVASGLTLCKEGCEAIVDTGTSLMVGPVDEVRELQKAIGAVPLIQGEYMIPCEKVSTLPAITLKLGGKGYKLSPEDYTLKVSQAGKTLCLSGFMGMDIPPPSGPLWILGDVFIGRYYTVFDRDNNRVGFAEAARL

Rattus norvegicus [24] = test: Toxicity in Gunn rat assessed as unconjugated-bilirubin level at 100 mg/kg coadministered with ritonavir measured on day 1; format: organism-based; design: dose 100 mg/kg; settings: in vivo; how it was run: as §1
Rattus norvegicus [25] = test: Toxicity in Gunn rat assessed as unconjugated-bilirubin level at 100 mg/kg coadministered with ritonavir measured on day 2; format: organism-based; design: dose 100 mg/kg; settings: in vivo; how it was run: as §1
Serum [26] = test: Drug level in Gunn rat serum at 100 mg/kg coadministered with ritonavir measured on day 1; format: ADME, organism-based; design: dose 100 mg/kg; settings: in vivo; how it was run: as §1
Serum [27] = test: Drug level in Gunn rat serum at 100 mg/kg coadministered with ritonavir measured on day 2; format: ADME, organism-based; design: dose 100 mg/kg; settings: in vivo; how it was run: as §1
[28] = system: Human immunodeficiency virus 1; test: Fold resistance, ratio of EC50 for HIV1 bearing protease gene with A17 mutation to EC50 for wild-type HIV1 pNL4-3; format: functional; how it was run: as §2
Rattus norvegicus [29] = test: Toxicity in po dosed Gunn rat assessed as hyperbilirubinemia; format: organism-based; settings: in vivo; how it was run: as §1

Which results are given for COC(=O)N[C@H](C(=O)N[C@H](Cc1ccc(-c2ccccn2)cc1)C[C@H](O)[C@H](Cc1ccccc1)NC(=O)[C@@H](N1CCN(Cc2cccc(C(C)(C)O)n2)C1=O)C(C)(C)C)C(C)(C)C?
EC50 [1]: 25 nM; EC50 [2]: 45 nM; Activity (Rattus norvegicus [3]): 0.125 mg/dL; Drug uptake (Serum [4]): 9.37 µg/mL; EC50 [5]: 3 nM; EC50 [6]: 19 nM; EC50 [7]: 10 nM; half-life [8]: 30 min; clearance [9]: 22.5 mL/min/kg; bioavailability [10]: 4.9%; AUC [11]: 180 ng·h/mL; AUC [12]: 12900 ng·h/mL; AUC [13]: 20 ng·h/mL; Cmax [14]: 40 ng/mL; AUC [15]: 6720 ng·h/mL; Cmax [16]: 2220 ng/mL; concentration at 12 h [17]: 13 ng/mL; AUC [18]: 10600 ng·h/mL; Cmax [19]: 2560 ng/mL; concentration at 12 h [20]: 58 ng/mL; solubility [21]: 11.3 µg/mL (≈ 13.1 µM); fraction unbound [22]: 0.018; IC50 (Cytochrome P450 1A2): > 5000 nM; IC50 (Cytochrome P450 2C9): > 5000 nM; IC50 (Cytochrome P450 2C19): > 5000 nM; IC50 (Cytochrome P450 2D6): > 5000 nM; Ki (Cytochrome P450 3A4): 66 nM; Ki [23]: 200000 nM; Ki (Renin): > 20000 nM; Ki (Cathepsin D): 540 nM

For COC(=O)N[C@H](C(=O)NN(Cc1ccc(-c2ccccn2)cc1)C[C@H](O)[C@H](Cc1ccccc1)NC(=O)[C@@H](N1CCN(Cc2cccc(C)n2)C1=O)C(C)(C)C)C(C)(C)C, which Activity (Rattus norvegicus [24]) is on record?
Its Activity is 0.536 mg/dL.

What about the Activity (Rattus norvegicus [25]) of the same compound?
The Activity was 0.685 mg/dL.

And the Drug uptake (Serum [26])?
The Drug uptake was 8.87 µg/mL.

And the Drug uptake (Serum [27])?
The Drug uptake was 8.88 µg/mL.

And the EC50 [5]?
The EC50 was 2 nM.

What about the EC50 [6] of the same compound?
The EC50 was 30 nM.

What about the EC50 [7] of the same compound?
Its EC50 is 17 nM.

And the “Ratio EC50” value [28]?
Its value is 9.

What about the Activity (Rattus norvegicus [29]) of the same compound?
Its Activity is “Toxic”.
